Experimental data: ChEMBL document CHEMBL1150572, “Isolation and structures of haterumadioxins A and B, cytotoxic endoperoxides from the Okinawan sponge Plakortis lita” (J Nat Prod, 2001)
Values after ≈ are worked out from the molar mass of the structure shown.

Tests used:
[1] = test system: MKN-45; experiment: Growth inhibition of human MKN45 cells; format: functional
[2] = test system: SK-OV-3; experiment: Growth inhibition of human SKOV3 cells; format: functional
[3] = test system: MKN-74; experiment: Growth inhibition of human MKN74 cells; format: functional
[4] = test system: SF-268; experiment: Growth inhibition of human SF268 cells; format: functional
[5] = Growth inhibition of human RXF631L cells; format: functional; conditions: RXF 631
[6] = Growth inhibition of human HBC5 cells; format: functional
[7] = Growth inhibition of human HBC4 cells; format: functional
[8] = test system: ACHN; experiment: Growth inhibition of human ACHN cells; format: functional
[9] = test system: OVCAR-4; experiment: Growth inhibition of human OVCAR4 cells; format: functional
[10] = Growth inhibition of human MKN1 cells; format: functional; conditions: MKN-1
[11] = test system: DMS-273; experiment: Growth inhibition of human DMS273 cells; format: functional
[12] = test system: MKN-7; experiment: Growth inhibition of human MKN7 cells; format: functional
[13] = test system: NCI-H460; experiment: Growth inhibition of human NCI-H460 cells; format: functional
[14] = test system: MKN-28; experiment: Growth inhibition of human MKN28 cells; format: functional
[15] = test system: NCI-H226; experiment: Growth inhibition of human NCI-H226 cells; format: functional
[16] = test system: OVCAR-3; experiment: Growth inhibition of human OVCAR-3 cells; format: functional
[17] = test system: St-4; experiment: Growth inhibition of human St-4 cells; format: functional
[18] = test system: A549; experiment: Growth inhibition of human A549 cells; format: functional
[19] = test system: MDA-MB-231; experiment: Growth inhibition of human MDA-MB-231 cells; format: functional
[20] = test system: HT-29; experiment: Growth inhibition of human HT-29 cells; format: functional
[21] = test system: HCC 2998; experiment: Growth inhibition of human HCC2998 cells; format: functional
[22] = test system: OVCAR-8; experiment: Growth inhibition of human OVCAR8 cells; format: functional
[23] = test system: SNB-78; experiment: Growth inhibition of human SNB78 cells; format: functional
[24] = test system: PC-3; experiment: Growth inhibition of human PC3 cells; format: functional
[25] = Growth inhibition of human BSY1 cells; format: functional; conditions: BSY-1
[26] = test system: LOX IMVI; experiment: Growth inhibition of human LOXIMVI cells; format: functional
[27] = test system: KM12; experiment: Growth inhibition of human KM12 cells; format: functional
[28] = test system: U-251; experiment: Growth inhibition of human U251 cells; format: functional
[29] = test system: SNB-75; experiment: Growth inhibition of human SNB75 cells; format: functional
[30] = test system: SF-539; experiment: Growth inhibition of human SF539 cells; format: functional
[31] = test system: P388; experiment: Cytotoxicity against mouse P388 cells; format: functional, cell-based
Method in brief: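 Murine P388 leukemia cells, 2 × 10^4 cells/mL, in RPMI-1640 with 10% FBS, 10 µM 2-hydroxyethyl disulfide and kanamycin (100 µg/mL). Samples were added in MeOH. Cells were incubated 4 days at 37 °C in humidified 5% CO2, then counted by MTT. IC50 (50% inhibition of cell growth) was read from the growth curve.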

[32] = test system: HCT-116; experiment: Growth inhibition of human HCT116 cells; format: functional
[33] = test system: OVCAR-5; experiment: Growth inhibition of human OVCAR5 cells; format: functional
[34] = test system: HCT-15; experiment: Growth inhibition of human HCT15 cells; format: functional
[35] = test system: SF-295; experiment: Growth inhibition of human SF295 cells; format: functional
[36] = test system: DU-145; experiment: Growth inhibition of human DU145 cells; format: functional
[37] = test system: NCI-H522; experiment: Growth inhibition of human NCI-H522 cells; format: functional
[38] = test system: NCI-H23; experiment: Growth inhibition of human NCI-H23 cells; format: functional
[39] = test system: MCF7; experiment: Growth inhibition of human MCF7 cells; format: functional
[40] = test system: DMS-114; experiment: Growth inhibition of human DMS114 cells; format: functional

## CC/C=C/[C@H](CC)C[C@]1(CC)C=C(CC)[C@H](CC(=O)O)OO1 [HATERUMADIOXIN A]
[1]
  GI50: 2040 nM
[2]
  GI50: 2000 nM
[3]
  GI50: 2190 nM
[4]
  GI50: 1820 nM
[5]
  GI50: 1700 nM
[6]
  GI50: 1320 nM
[7]
  GI50: 1170 nM
[8]
  GI50: 1170 nM
[9]
  GI50: 676 nM
[10]
  GI50: 832 nM
[11]
  GI50: 1410 nM
[12]
  GI50: 1910 nM
[13]
  GI50: 1820 nM
[14]
  GI50: 2240 nM
[15]
  GI50: 1780 nM
[16]
  GI50: 1550 nM
[17]
  GI50: 2090 nM
[18]
  GI50: 1950 nM
[19]
  GI50: 1860 nM
[20]
  GI50: 1950 nM
[21]
  GI50: 1910 nM
[22]
  GI50: 2140 nM
[23]
  GI50: 1860 nM
[24]
  GI50: 1910 nM
[25]
  GI50: 1780 nM
[26]
  GI50: 100 nM
[27]
  GI50: 1820 nM
[28]
  GI50: 1780 nM
[29]
  GI50: 1660 nM
[30]
  GI50: 1820 nM
[31]
  IC50: 11 ng/mL (≈ 0.0354 µM)
[32]
  GI50: 1550 nM
[33]
  GI50: 1820 nM
[34]
  GI50: 1700 nM
[35]
  GI50: 1780 nM
[36]
  GI50: 1700 nM
[37]
  GI50: 1860 nM
[38]
  GI50: 5500 nM
[39]
  GI50: 1740 nM
[40]
  GI50: 1480 nM

## CCCC[C@H](CC)C[C@]1(CC)C=C(CC)[C@H](CC(=O)O)OO1 [HATERUMADIOXIN B]
[31]
  IC50: 5.5 ng/mL (≈ 0.0176 µM)
